ChEMBL document CHEMBL1145212, “Fluorinated diaryl sulfides as serotonin transporter ligands: synthesis, structure-activity relationship study, and in vivo evaluation of fluorine-18-labeled compounds as PET imaging agents” (J Med Chem, 2005)

Tests used:
Rattus norvegicus [1] = test: Biodistribution of [18F]AFA in rat frontal cortex at 10 min postinjection in vivo; type: ADME, organism-based
Method in brief: (§1)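 Male Sprague-Dawley rats, three per time point, received the F-18 radioligand in saline (~20 µCi per rat at injection) by tail vein. Under CO2 anesthesia they were decapitated at 10, 30, 60, 90 or 120 min. Blood and dissected brain regions were weighed and gamma counted. Activity was decay-corrected, and injected dose was corrected for tail residual activity. Uptake was expressed as %ID/g versus injectate standards, mean ± SD.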

Rattus norvegicus [2] = test: Biodistribution of [18F]AFA in rat frontal cortex at 30 min postinjection in vivo; type: ADME, organism-based; settings: 0.5 h; method in brief: as §1
Rattus norvegicus [3] = test: Biodistribution of [18F]AFA in rat frontal cortex at 60 min postinjection in vivo; type: ADME, organism-based; settings: 1 h; method in brief: as §1
Rattus norvegicus [4] = test: Biodistribution of [18F]AFA in rat frontal cortex at 90 min postinjection in vivo; type: ADME, organism-based; settings: 1.5 h; method in brief: as §1
Rattus norvegicus [5] = test: Biodistribution of [18F]AFA in rat frontal cortex at 120 min postinjection in vivo; type: ADME, organism-based; settings: 2 h; method in brief: as §1
Rattus norvegicus [6] = test: Biodistribution of [18F]AFA in rat blood at 120 min postinjection in vivo; type: ADME, organism-based; settings: 2 h; method in brief: as §1
Rattus norvegicus [7] = test: Biodistribution of [18F]AFA in rat striatum at 10 min postinjection in vivo; type: ADME, organism-based; method in brief: as §1
Rattus norvegicus [8] = test: Biodistribution of [18F]AFA in rat striatum at 30 min postinjection in vivo; type: ADME, organism-based; settings: 0.5 h; method in brief: as §1
Rattus norvegicus [9] = test: Biodistribution of [18F]AFA in rat striatum at 90 min postinjection in vivo; type: ADME, organism-based; settings: 1.5 h
Method in brief: (§2)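 Male Sprague-Dawley rats, three per group, received ~20 µCi of the F-18 radioligand in saline by tail-vein injection. Rats were anesthetized with CO2 and decapitated at 10, 30, 60, 90 or 120 min. Blood and brain regions were weighed and gamma-counted. %ID/g was decay- and tail-residual-corrected against F-18 standards made from the injectate and reported as mean ± SD.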

Rattus norvegicus [10] = test: Biodistribution of [18F]AFA in rat thalamus at 10 min postinjection in vivo; type: ADME, organism-based; method in brief: as §2
Rattus norvegicus [11] = test: Biodistribution of [18F]AFA in rat thalamus at 30 min postinjection in vivo; type: ADME, organism-based; settings: 0.5 h; method in brief: as §2
Rattus norvegicus [12] = test: Biodistribution of [18F]AFA in rat thalamus at 60 min postinjection in vivo; type: ADME, organism-based; settings: 1 h; method in brief: as §2
Rattus norvegicus [13] = test: Biodistribution of [18F]AFA in rat thalamus at 90 min postinjection in vivo; type: ADME, organism-based; settings: 1.5 h; method in brief: as §2
Rattus norvegicus [14] = organism: Rattus norvegicus; test: Specific binding of [18F]AFA in striatum of rat pretreated with compound 7c; n=3; type: functional
Rattus norvegicus [15] = organism: Rattus norvegicus; test: Specific binding of [18F]AFA in thalamus of rat pretreated with compound 7c; n=3; type: functional
Rattus norvegicus [16] = organism: Rattus norvegicus; test: Specific binding of [18F]AFA in hippocampus of rat pretreated with compound 7c; n=3; type: functional
Rattus norvegicus [17] = organism: Rattus norvegicus; test: Specific binding of [18F]AFA in hypothalamus of rat pretreated with compound 7c; n=3; type: functional
Rattus norvegicus [18] = organism: Rattus norvegicus; test: Specific binding of [18F]AFA in frontal cortex of rat pretreated with compound 7c; n=3; type: functional
Rattus norvegicus [19] = test: Biodistribution of [18F]AFA in rat blood at 10 min postinjection in vivo; type: ADME, organism-based; method in brief: as §1
Rattus norvegicus [20] = test: Biodistribution of [18F]AFA in rat blood at 60 min postinjection in vivo; type: ADME, organism-based; settings: 1 h; method in brief: as §1
Rattus norvegicus [21] = test: Biodistribution of [18F]AFA in rat blood at 90 min postinjection in vivo; type: ADME, organism-based; settings: 1.5 h; method in brief: as §1
Rattus norvegicus [22] = test: Biodistribution of [18F]AFA in rat striatum 60 min postinjection in vivo; type: ADME, organism-based; settings: 1 h; method in brief: as §1
Rattus norvegicus [23] = test: Biodistribution of [18F]AFA in rat cerebellum at 120 min postinjection in vivo; type: ADME, organism-based; settings: 2 h; method in brief: as §1
Rattus norvegicus [24] = test: Biodistribution of [18F]AFA in rat hippocampus at 10 min postinjection in vivo; type: ADME, organism-based; method in brief: as §1
Rattus norvegicus [25] = test: Biodistribution of [18F]AFA in rat hippocampus at 30 min postinjection in vivo; type: ADME, organism-based; settings: 0.5 h; method in brief: as §1
Rattus norvegicus [26] = test: Biodistribution of [18F]AFA in rat hippocampus at 60 min postinjection in vivo; type: ADME, organism-based; settings: 1 h; method in brief: as §1
Rattus norvegicus [27] = test: Biodistribution of [18F]AFA in rat hippocampus at 90 min postinjection in vivo; type: ADME, organism-based; settings: 1.5 h; method in brief: as §1
Rattus norvegicus [28] = test: Biodistribution of [18F]AFA in rat hippocampus at 120 min postinjection in vivo; type: ADME, organism-based; settings: 2 h; method in brief: as §1
Rattus norvegicus [29] = test: Biodistribution of [18F]AFA in rat hypothalamus at 10 min postinjection in vivo; type: ADME, organism-based; method in brief: as §1
Rattus norvegicus [30] = test: Biodistribution of [18F]AFA in rat hypothalamus at 30 min postinjection in vivo; type: ADME, organism-based; settings: 0.5 h; method in brief: as §1
Rattus norvegicus [31] = test: Biodistribution of [18F]-AFA in rat hypothalamus at 60 min postinjection in vivo; type: ADME, organism-based; settings: 1 h; method in brief: as §1
Rattus norvegicus [32] = test: Biodistribution of [18F]AFA in rat hypothalamus at 90 min postinjection in vivo; type: ADME, organism-based; settings: 1.5 h; method in brief: as §1
Rattus norvegicus [33] = test: Biodistribution of [18F]AFA in rat striatum at 120 min postinjection in vivo; type: ADME, organism-based; settings: 2 h; method in brief: as §1
Rattus norvegicus [34] = test: Biodistribution of [18F]-AFA in rat thalamus at 120 min postinjection in vivo; type: ADME, organism-based; settings: 2 h; method in brief: as §1
Rattus norvegicus [35] = test: Biodistribution of [18F]AFA in rat cerebellum at 30 min postinjection in vivo; type: ADME, organism-based; settings: 0.5 h; method in brief: as §1
Rattus norvegicus [36] = test: Biodistribution of [18F]AFA in rat cerebellum at 60 min postinjection in vivo; type: ADME, organism-based; settings: 1 h; method in brief: as §1
Rattus norvegicus [37] = test: Biodistribution of [18F]AFA in rat cerebellum at 90 min postinjection in vivo; type: ADME, organism-based; settings: 1.5 h; method in brief: as §1
Rattus norvegicus [38] = test: Biodistribution of [18F]AFA in rat blood at 30 min postinjection in vivo; type: ADME, organism-based; settings: 0.5 h; method in brief: as §1
Rattus norvegicus [39] = test: Biodistribution of [18F]AFA in rat cerebellum at 10 min postinjection in vivo; type: ADME, organism-based; method in brief: as §1
Rattus norvegicus [40] = test: Biodistribution of [18F]AFA in rat hypothalamus at 120 min postinjection in vivo; type: ADME, organism-based; settings: 2 h; method in brief: as §1

Biodistribution (Rattus norvegicus [1]): 0.81 %ID/g
Biodistribution (Rattus norvegicus [2]): 0.65 %ID/g
Biodistribution (Rattus norvegicus [3]): 0.28 %ID/g
Biodistribution (Rattus norvegicus [4]): 0.2 %ID/g
Biodistribution (Rattus norvegicus [5]): 0.11 %ID/g
Biodistribution (Rattus norvegicus [6]): 0.07 %ID/g
Biodistribution (Rattus norvegicus [7]): 0.65 %ID/g
Biodistribution (Rattus norvegicus [8]): 0.58 %ID/g
Biodistribution (Rattus norvegicus [9]): 0.19 %ID/g
Biodistribution (Rattus norvegicus [10]): 0.72 %ID/g
Biodistribution (Rattus norvegicus [11]): 0.69 %ID/g
Biodistribution (Rattus norvegicus [12]): 0.34 %ID/g
Biodistribution (Rattus norvegicus [13]): 0.23 %ID/g
Biodistribution (Rattus norvegicus [19]): 0.27 %ID/g
Biodistribution (Rattus norvegicus [20]): 0.08 %ID/g
Biodistribution (Rattus norvegicus [21]): 0.08 %ID/g
Biodistribution (Rattus norvegicus [22]): 0.26 %ID/g
Biodistribution (Rattus norvegicus [23]): 0.04 %ID/g
Biodistribution (Rattus norvegicus [24]): 0.54 %ID/g
Biodistribution (Rattus norvegicus [25]): 0.48 %ID/g
Biodistribution (Rattus norvegicus [26]): 0.23 %ID/g
Biodistribution (Rattus norvegicus [27]): 0.18 %ID/g
Biodistribution (Rattus norvegicus [28]): 0.1 %ID/g
Biodistribution (Rattus norvegicus [29]): 0.73 %ID/g
Biodistribution (Rattus norvegicus [30]): 0.66 %ID/g
Biodistribution (Rattus norvegicus [31]): 0.38 %ID/g
Biodistribution (Rattus norvegicus [32]): 0.3 %ID/g
Biodistribution (Rattus norvegicus [33]): 0.11 %ID/g
Biodistribution (Rattus norvegicus [34]): 0.16 %ID/g
Biodistribution (Rattus norvegicus [35]): 0.2 %ID/g
Biodistribution (Rattus norvegicus [36]): 0.07 %ID/g
Biodistribution (Rattus norvegicus [37]): 0.04 %ID/g
Biodistribution (Rattus norvegicus [38]): 0.16 %ID/g
Biodistribution (Rattus norvegicus [39]): 0.38 %ID/g
Biodistribution (Rattus norvegicus [40]): 0.17 %ID/g
SMILES: CN(C)Cc1ccccc1Sc1ccc([18F])cc1N
Specific binding (Rattus norvegicus [14]): 0.37 %ID/g
Specific binding (Rattus norvegicus [15]): 0.81 %ID/g
Specific binding (Rattus norvegicus [16]): 0.55 %ID/g
Specific binding (Rattus norvegicus [17]): 0.62 %ID/g
Specific binding (Rattus norvegicus [18]): 0.53 %ID/g
